Only some compounds are listed: those with a hit (about 5.8% of all), similar ones and a draw of the others.
T cruzi growth-1: T. cruzi proliferation inhibition; T. cruzi beta-gal in NIH3T3, GalScreen luminescence, 90 h; inhibition, % at 8.34 µM; 77,000 compounds, 5.9% hits; AID 624255;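 active = mean inhibition above about 93%, with at least 55% of replicates each passing it, limit read from the data, passing the limit was not always enough; inconclusive = only one of those two conditions holds; inactive = neither condition holds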
Pf Dd2 growth: inhibitors of Plasmodium falciparum Dd2 growth. P. falciparum Dd2 growth, SYBR Green, 72 h; hits give low values. activity change, % at 10 µM. 94,000 compounds, 2.3% hits. AID 1159554; in the data active = activity change below about -80%; inconclusive = no clear call, values can overlap the other calls
KDM4C inh: blocks human GASC-1 (KDM4C) demethylase activity | 96,000 compounds, 0.15% hits | AID 720574 | inhibition, % at 12.5 µM | GST-KDM4C 2-372, H3K9me3 peptide, LANCE TR-FRET;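 active = mean replicate inhibition above about 25%, with at least 55% of replicates also reaching it, limit read from the data, passing the limit was not always enough; inconclusive = only one of those two conditions met; inactive = neither condition met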
Target sequence (Q9H3R0 2-372 limits assumed): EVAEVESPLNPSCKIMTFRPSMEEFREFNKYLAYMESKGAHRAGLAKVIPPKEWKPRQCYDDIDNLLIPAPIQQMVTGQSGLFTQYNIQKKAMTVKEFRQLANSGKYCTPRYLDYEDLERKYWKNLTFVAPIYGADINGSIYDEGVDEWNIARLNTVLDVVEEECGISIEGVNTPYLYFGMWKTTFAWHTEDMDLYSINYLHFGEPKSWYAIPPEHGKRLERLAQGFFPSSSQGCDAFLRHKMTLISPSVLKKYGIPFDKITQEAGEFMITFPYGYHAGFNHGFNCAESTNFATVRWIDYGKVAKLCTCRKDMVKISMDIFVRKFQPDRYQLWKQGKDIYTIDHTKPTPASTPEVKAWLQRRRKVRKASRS
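System – N-terminal GST-fused human GASC-1 (KDM4C) fragment, residues 2-372 · Input – enzyme final amount 10 nM · Technique – LANCE TR-FRET, Eu antibody, ULight-streptavidin, EDTA, ex 340 nm, em 618/671 nm · Medium – HEPES buffer, pH 7.5, plus ascorbate · Incubation – enzyme reaction 30 min, then detection 60 min, both room temperature · Reagent – H3K9me3 peptide with Fe(II)/2OG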
IDH1 R132H inh: IDH1 R132H (human) inhibition; O75874; 70,000 compounds, 0.18% hits; inhibition, % at 10 µM; IDH1 R132H reductase, diaphorase/resazurin fluorescence, 60 min; in the data active = inhibition above about 34%; inconclusive = no clear call, values can overlap the other calls; inactive = below about 11%;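 also: 0% = DMSO and 100% = no enzyme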
Target sequence (O75874 whole entry R132H): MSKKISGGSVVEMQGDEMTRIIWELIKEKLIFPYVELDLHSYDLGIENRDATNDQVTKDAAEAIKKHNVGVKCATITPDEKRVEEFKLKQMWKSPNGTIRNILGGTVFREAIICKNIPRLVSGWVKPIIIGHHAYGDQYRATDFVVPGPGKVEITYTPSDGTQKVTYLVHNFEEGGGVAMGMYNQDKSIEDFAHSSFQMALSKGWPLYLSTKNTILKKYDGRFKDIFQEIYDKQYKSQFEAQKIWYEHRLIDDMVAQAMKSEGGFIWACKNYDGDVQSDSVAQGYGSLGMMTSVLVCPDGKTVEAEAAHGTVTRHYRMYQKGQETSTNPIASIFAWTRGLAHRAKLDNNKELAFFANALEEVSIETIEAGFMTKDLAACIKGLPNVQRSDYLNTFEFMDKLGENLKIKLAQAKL
T cruzi growth-2: inhibitors of T. cruzi proliferation. 5,600 compounds, 72% hits. shares compounds with T cruzi growth-1. T. cruzi beta-gal in NIH3T3, GalScreen luminescence, 90 h. inhibition, % at 8.35 µM;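 active = mean replicate inhibition above about 95% and at least 55% of replicates individually reaching it, limit read from the data; inconclusive = only one of the two criteria is met; inactive = neither criterion is met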
T cruzi growth-3: inhibitors of T. cruzi proliferation; shares compounds with T cruzi growth-1; T. cruzi beta-gal in NIH3T3, GalScreen luminescence, 90 h; inhibition, % at 2.09 µM; 5,600 compounds, 21% hits; AID 651740;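 active = mean inhibition above about 95%, with at least 55% of replicates also reaching it, limit read from the data; inconclusive = meets just one of the two conditions; inactive = meets neither condition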;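 also: plate controls were neutral control median for no effect and positive control median for full effect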
NIH3T3 tox: kills mouse NIH/3T3 fibroblasts | AID 651742 | 5,600 compounds, 14% hits | shares compounds with T cruzi growth-1 | cytotoxicity (signal decrease), % at 8.35 µM | NIH/3T3 viability, CellTiter-Glo ATP luminescence, 90 h;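 active = mean signal decrease across replicates above about 35% based on untreated-well scatter, with enough replicates individually passing, limit read from the data; inconclusive = no rule stated though some were filed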;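 also: 0% = median of neutral control wells and 100% = median of positive control wells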
NIH3T3 tox 2: NIH/3T3 (mouse) viability loss; shares compounds with T cruzi growth-1; NIH/3T3 viability, CellTiter-Glo ATP luminescence, 90 h; inhibition, % at 24.9 µM; 5,600 compounds, 56% hits;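 active = mean loss of cell viability signal at or above a set limit, and enough replicates individually reaching it; inconclusive = meets only the mean limit or only the replicate share; inactive = meets neither condition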;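 also: 0% = median of neutral control wells and 100% = median of positive control wells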
Starred values were filed as active, the others as inactive; ? = inconclusive; · = no result shown.

SMILES | T cruzi growth-1 | Pf Dd2 growth | KDM4C inh | IDH1 R132H inh | T cruzi growth-2 | T cruzi growth-3 | NIH3T3 tox | NIH3T3 tox 2
COCC#Cc1ccc([C@H]2[C@@H](CO)N3CCCCN(S(=O)(=O)c4ccccc4C)C[C@@H]23)cc1 | 86 | -41 | -2 | · | · | · | · | ·
C[C@@H]1CN([C@@H](C)CO)C(=O)c2cc(NC(=O)c3ccncc3)ccc2O[C@@H]1CN(C)C(=O)Nc1ccccc1 | · | -2 | 1 | 1 | · | · | · | ·
COc1ccccc1NC(=O)N[C@H]1CC[C@@H](CCNC(=O)Cc2ccccn2)O[C@H]1CO | · | -8 | 0 | 0 | · | · | · | ·
CCCNC(=O)N1CC[C@H]2[C@@H]1c1cc(C#Cc3ccccc3)ccc1N(C)[C@H]2CO | 92 | -55 | 2 | · | · | · | · | ·
COc1ccccc1-c1cnc2c(c1)C(=O)N([C@H](C)CO)C[C@@H](C)[C@H](CN(C)Cc1cccc(F)c1)O2 | -12 | -31 | 1 | 0 | · | · | · | ·
C[C@H]1CN([C@@H](C)CO)C(=O)CCCn2nncc2CO[C@@H]1CN(C)Cc1cccc(O)c1 | 22 | -5 | -1 | · | · | · | · | ·
Cc1ccc(S(=O)(=O)N(C)C[C@H]2Oc3c(cccc3N(C)C)C(=O)N([C@@H](C)CO)C[C@H]2C)cc1 | 102* | -40 | 2 | · | 76 | 20 | 24 | 10
CC(=O)N1CCCCN2[C@@H](CO)[C@@H](c3ccc(-c4cccc(C)c4)cc3)[C@@H]2C1 | ? | 22 | -1 | · | 53 | 50 | 42* | 62*
CCCNC(=O)N1C[C@H]2[C@@H](c3ccccc31)[C@@H](CO)N2C(=O)c1ccccc1 | 66 | -3 | -1 | · | · | · | · | ·
O=C(C1CC1)N1CCCCN2[C@H](CO)[C@@H](c3ccc(C#CC4CC4)cc3)[C@@H]2C1 | 105* | 23 | · | · | 98* | 70 | 20 | 37*
COc1ccc(NC(=O)N(C)C[C@@H]2Oc3ccc(NC(=O)CCC(F)(F)F)cc3C(=O)N([C@H](C)CO)C[C@H]2C)cc1 | 101* | 8 | 0 | 1 | 75 | 5 | -11 | 0
Cc1ccc(C2=NNC(=O)C(c3cn(CCC#N)c4ccccc34)C2)cc1 (configuration not stated) | · | · | · | 3 | · | · | · | ·
COC(=O)CCN(C(=O)c1ccc(C)c([N+](=O)[O-])c1)c1ccccn1 | · | · | · | 1 | · | · | · | ·
C/C=C/c1ccc([C@H]2[C@@H](CO)N3CCCCN(C(=O)Nc4cc(F)ccc4F)C[C@H]23)cc1 | 102* | -62 | 3 | · | 111* | 62 | 10 | 104*
CCC(=O)N1CCCCN2[C@@H](CO)[C@H](c3ccc(C#Cc4ccccc4)cc3)[C@@H]2C1 | 112* | -10 | 0 | · | 105* | 73 | 59* | 105*
C/C=C/c1ccc2c(c1)O[C@H](CN(C)Cc1ccc(F)cc1)[C@H](C)CN([C@H](C)CO)S2(=O)=O | ? | -27 | -1 | -3 | 107* | 63 | 15 | 104*
COc1ccc(S(=O)(=O)N(C)C[C@@H]2OCCCC[C@H](C)Oc3ccc(NS(=O)(=O)c4ccc(C)cc4)cc3C(=O)N([C@@H](C)CO)C[C@H]2C)cc1 | 31 | -56 | 0 | -1 | · | · | · | ·
C[C@H](CO)N1C[C@H](C)[C@H](CN(C)Cc2ccccc2F)Oc2cc(C#CCN(C)C)ccc2S1(=O)=O | 82 | -57 | -1 | -2 | · | · | · | ·
Cc1ccccc1S(=O)(=O)N1[C@H](C#N)[C@@H](c2ccc(-c3ccc(F)cc3)cc2)[C@@H]1CO | 84 | -14 | 0 | · | · | · | · | ·
C[C@@H]1CN([C@H](C)CO)C(=O)c2cccc(NS(=O)(=O)c3ccccc3)c2O[C@H]1CN(C)Cc1ccc(C(=O)Nc2ccccc2N)cc1 | · | -78 | 0 | · | · | · | · | ·
Cc1cc(C(=O)Nc2cccc3c2O[C@H](CN(C)Cc2ccc(C(=O)Nc4ccccc4N)cc2)[C@H](C)CN([C@H](C)CO)C3=O)n(C)n1 | 103* | -60 | 2 | · | -49 | -59 | -10 | -13
C[C@H]1CN([C@@H](C)CO)S(=O)(=O)c2ccc(C#Cc3ccc(F)cc3)cc2O[C@@H]1CN(C)S(=O)(=O)c1cn(C)cn1 | 122* | -63 | · | 0 | 103* | 101* | 46* | 49*
C[C@H](CO)N1C[C@H](C)[C@H](CN(C)S(=O)(=O)c2ccc(F)cc2)Oc2ncc(-c3cccc(C(F)(F)F)c3)cc2C1=O | 109* | -25 | -1 | -4 | 102* | 59 | 42* | 54*
C[C@@H]1CCCCO[C@H](CN(C)S(=O)(=O)c2ccccc2)[C@H](C)CN([C@@H](C)CO)C(=O)c2cc(NC(=O)Nc3cccc4ccccc34)ccc2O1 | 92 | -70 | 1 | -4 | · | · | · | ·
O=C(Cc1cccnc1)N1CC(=O)N2[C@H](CO)[C@H](c3ccc(C#CC4CC4)cc3)[C@H]2C1 | · | 0 | 0 | · | · | · | · | ·
SMILES | T cruzi growth-1 | Pf Dd2 growth | KDM4C inh | IDH1 R132H inh | T cruzi growth-2 | T cruzi growth-3 | NIH3T3 tox | NIH3T3 tox 2
N#Cc1cccc(-c2ccc3c(c2)[C@H]2[C@H](CCN2Cc2ccc4c(c2)OCO4)[C@H](CO)N3)c1 | 46 | -71 | 0 | · | · | · | · | ·
CCc1cnc(N2[C@H](C#N)[C@@H](c3ccccc3)[C@H]2CO)s1 | 7 | 20 | -1 | · | · | · | · | ·
CC(C)C#Cc1ccc2c(c1)O[C@@H](CN(C)C(=O)c1cccnc1)[C@H](C)CN([C@@H](C)CO)S2(=O)=O | 103* | 8 | 52* | 81* | 76 | 64 | 22 | 39*
C[C@@H]1CN([C@@H](C)CO)C(=O)c2cc(NC(=O)C3CCCCC3)ccc2O[C@@H](C)CCCCO[C@@H]1CN(C)C(=O)Nc1ccc(C(F)(F)F)cc1 | 92 | ? | 1 | 2 | · | · | · | ·
CO[C@H](CN(C)C(=O)Nc1ccc(Cl)cc1)[C@H](C)CN(Cc1ccccc1Cl)[C@@H](C)CO | 114* | -51 | -1 | 0 | 103* | 99* | 42* | 49*
COc1cccc(NC(=O)N(C)C[C@@H]2Oc3cc(C#Cc4ccc(F)cc4)ccc3S(=O)(=O)N([C@H](C)CO)C[C@@H]2C)c1 | 117* | -90* | 6 | 2 | 99* | 111* | 50* | 38*
COc1ccc(-c2ccc([C@H]3[C@@H](CO)N4CCCCN(C(=O)NC(C)C)C[C@H]34)cc2)cc1 | 104* | -16 | 0 | · | 110* | 77 | -10 | 85*
CS(=O)(=O)N(CC1CCC1)C[C@H]1N[C@H](CO)[C@H]1c1ccccc1 | 5 | -20 | 1 | · | · | · | · | ·
CN(C)C(=O)c1cccc(-c2ccc3c(c2)[C@H]2[C@H](CCN2C(=O)C2CCCC2)[C@H](CO)N3)c1 | · | -75 | 5 | · | · | · | · | ·

Screening results deposited in PubChem by Broad Institute.
